Assays:
[1] = tested on: MKN-45; assay: Cytotoxicity against human MKN45 cells after 72 hrs by SRB assay; format: functional; conditions: MKN-45, 72 h
[2] = tested on: SK-OV-3; assay: Cytotoxicity against human SKOV3 cells after 72 hrs by SRB assay; format: functional; conditions: SK-OV-3, 72 h
[3] = tested on: MKN-74; assay: Cytotoxicity against human MKN74 cells after 72 hrs by SRB assay; format: functional; conditions: MKN-74, 72 h
[4] = tested on: DU-145; assay: Cytotoxicity against human DU145 cells after 72 hrs by SRB assay; format: functional; conditions: DU-145, 72 h
[5] = tested on: SNB-75; assay: Cytotoxicity against human SNB75 cells after 72 hrs by SRB assay; format: functional; conditions: SNB-75, 72 h
[6] = tested on: U-251; assay: Cytotoxicity against human U251 cells after 72 hrs by SRB assay; format: functional; conditions: U-251, 72 h
[7] = tested on: HCC 2998; assay: Cytotoxicity against human HCC2998 cells after 72 hrs by SRB assay; format: functional; conditions: HCC 2998, 72 h
[8] = tested on: SNB-78; assay: Cytotoxicity against human SNB78 cells after 72 hrs by SRB assay; format: functional; conditions: SNB-78, 72 h
[9] = tested on: LOX IMVI; assay: Cytotoxicity against human LOXIMVI cells after 72 hrs by SRB assay; format: functional
[10] = tested on: SF-295; assay: Cytotoxicity against human SF295 cells after 72 hrs by SRB assay; format: functional; conditions: SF-295, 72 h
[11] = tested on: MKN-28; assay: Cytotoxicity against human MKN28 cells after 72 hrs by SRB assay; format: functional; conditions: MKN-28, 72 h
[12] = tested on: DMS-114; assay: Cytotoxicity against human DMS114 cells after 72 hrs by SRB assay; format: functional; conditions: DMS-114, 72 h
[13] = tested on: HCT-15; assay: Cytotoxicity against human HCT15 cells after 72 hrs by SRB assay; format: functional; conditions: HCT-15, 72 h
[14] = Cytotoxicity against human HBC5 cells after 72 hrs by SRB assay; format: functional; conditions: HBC5, 72 h
[15] = tested on: ACHN; assay: Cytotoxicity against human ACHN cells after 72 hrs by SRB assay; format: functional
[16] = tested on: A549; assay: Cytotoxicity against human A549 cells after 72 hrs by SRB assay; format: functional, cell-based; conditions: A549, 72 h
Method in brief: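 Adherent cells grown at 37 °C and 5% CO2. Seeded at 1×10^4/well 24 h before dosing, then 72 h at 10–0.01 µg/mL final. Fixed with cold 50% TCA, stained with 0.4% SRB, dye extracted in 10 mM Tris, read at 540 nm.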

[17] = tested on: MKN-7; assay: Cytotoxicity against human MKN7 cells after 72 hrs by SRB assay; format: functional; conditions: MKN-7, 72 h
[18] = tested on: SF-539; assay: Cytotoxicity against human SF539 cells after 72 hrs by SRB assay; format: functional; conditions: SF-539, 72 h
[19] = Cytotoxicity against human BSY1 cells after 72 hrs by SRB assay; format: functional; conditions: BSY-1, 72 h
[20] = tested on: SF-268; assay: Cytotoxicity against human SF268 cells after 72 hrs by SRB assay; format: functional; conditions: SF-268, 72 h
[21] = tested on: OVCAR-5; assay: Cytotoxicity against human OVCAR5 cells after 72 hrs by SRB assay; format: functional; conditions: OVCAR-5, 72 h
[22] = tested on: KM12; assay: Cytotoxicity against human KM12 cells after 72 hrs by SRB assay; format: functional; conditions: KM12, 72 h
[23] = tested on: OVCAR-4; assay: Cytotoxicity against human OVCAR4 cells after 72 hrs by SRB assay; format: functional; conditions: OVCAR-4, 72 h
[24] = tested on: OVCAR-3; assay: Cytotoxicity against human OVCAR3 cells after 72 hrs by SRB assay; format: functional; conditions: OVCAR-3, 72 h
[25] = tested on: MDA-MB-231; assay: Cytotoxicity against human MDA-MB-231 cells after 72 hrs by SRB assay; format: functional; conditions: MDA-MB-231, 72 h
[26] = tested on: St-4; assay: Cytotoxicity against human St-4 cells after 72 hrs by SRB assay; format: functional; conditions: St-4, 72 h
[27] = Cytotoxicity against human HBC4 cells after 72 hrs by SRB assay; format: functional; conditions: HBC4, 72 h
[28] = tested on: PC-3; assay: Cytotoxicity against human PC3 cells after 72 hrs by SRB assay; format: functional; conditions: PC-3, 72 h
[29] = read-out: LC50 (the source's name)
[30] = read-out: pLC50 (the source's name) (converted)

Work on `COc1ccc(C2O[C@]34CC(c5cccc(Cl)c5)OC(=O)C3=C[C@@]2(C)OO4)cc1` (stereo partly specified) yielded a TGI [1] of 31 µM, a GI50 ([1]; read-out: GI50) of 14 µM and a CC50 [1, 29] of 68 µM. The GI50 ([1]; read-out: pGI50 (converted)) was 15.5 µM, the CC50 [1, 30] was 57.5 µM and the TGI [2] was 29 µM. It also gave a GI50 ([2]; read-out: GI50) of 16 µM, a CC50 [2, 29] of 54 µM and a GI50 ([2]; read-out: pGI50 (converted)) of 19.1 µM. It also gave a CC50 [2, 30] of 58.9 µM, a TGI [3] of 44 µM and a GI50 ([3]; read-out: GI50) of 15 µM. The CC50 [3, 29] was 100 µM, the GI50 ([3]; read-out: pGI50 (converted)) was 14.1 µM and the CC50 [3, 30] was 95.5 µM. For the same compound, the TGI [4] was 29 µM, the GI50 ([4]; read-out: GI50) was 15 µM and the CC50 [4, 29] was 54 µM. It also gave a GI50 ([4]; read-out: pGI50 (converted)) of 16.6 µM, a CC50 [4, 30] of 56.2 µM and a TGI [5] of 28 µM. The GI50 ([5]; read-out: GI50) was 12 µM, the CC50 [5, 29] was 67 µM and the GI50 ([5]; read-out: pGI50 (converted)) was 12.3 µM. It also gave a CC50 [5, 30] of 63.1 µM, a TGI [6] of 36 µM and a GI50 ([6]; read-out: GI50) of 18 µM. The CC50 [6, 29] was 73 µM, the GI50 ([6]; read-out: pGI50 (converted)) was 15.8 µM and the CC50 [6, 30] was 69.2 µM. The TGI [7] was 30 µM, the GI50 ([7]; read-out: GI50) was 15 µM and the CC50 [7, 29] was 62 µM. The GI50 ([7]; read-out: pGI50 (converted)) was 6.31 µM, the CC50 [7, 30] was 61.7 µM and the TGI [8] was 34 µM. It also gave a GI50 ([8]; read-out: GI50) of 14 µM, a CC50 [8, 29] of 84 µM and a GI50 ([8]; read-out: pGI50 (converted)) of 12.6 µM. The CC50 [8, 30] was 91.2 µM, the TGI [9] was 12 µM and the GI50 ([9]; read-out: GI50) was 3.1 µM. For the same compound, the CC50 [9, 29] was 60 µM, the GI50 ([9]; read-out: pGI50 (converted)) was 2.04 µM and the CC50 [9, 30] was 7.59 µM. The TGI [10] was 33 µM, the GI50 ([10]; read-out: GI50) was 18 µM and the CC50 [10, 29] was 62 µM. It also gave a GI50 ([10]; read-out: pGI50 (converted)) of 18.2 µM, a CC50 [10, 30] of 60.3 µM and a TGI [11] of 40 µM. It also gave a GI50 ([11]; read-out: GI50) of 14 µM, a CC50 [11, 29] of 100 µM and a GI50 ([11]; read-out: pGI50 (converted)) of 11 µM. For the same compound, the CC50 ([11]; read-out: pLC50 (converted)) was > 100 µM, the TGI [12] was 36 µM and the GI50 ([12]; read-out: GI50) was 14 µM. It also gave a CC50 [12, 29] of 92 µM, a GI50 ([12]; read-out: pGI50 (converted)) of 4.47 µM and a CC50 [12, 30] of 95.5 µM. For the same compound, the TGI [13] was 24 µM, the GI50 ([13]; read-out: GI50) was 4.4 µM and the CC50 [13, 29] was 100 µM. For the same compound, the GI50 ([13]; read-out: pGI50 (converted)) was 3.72 µM, the CC50 ([13]; read-out: pLC50 (converted)) was > 100 µM and the TGI [14] was 8 µM. The GI50 ([14]; read-out: GI50) was 2.4 µM, the CC50 [14, 29] was 44 µM and the GI50 ([14]; read-out: pGI50 (converted)) was 1.95 µM. It also gave a CC50 [14, 30] of 8.71 µM, a TGI [15] of 29 µM and a GI50 ([15]; read-out: GI50) of 16 µM. It also gave a CC50 [15, 29] of 55 µM, a GI50 ([15]; read-out: pGI50 (converted)) of 15.5 µM and a CC50 [15, 30] of 56.2 µM. It also gave an IC50 [16] of 10.2 µM, a TGI [16] of 38 µM and a GI50 ([16]; read-out: GI50) of 18 µM. For the same compound, the CC50 [16, 29] was 78 µM, the GI50 ([16]; read-out: pGI50 (converted)) was 17.8 µM and the CC50 [16, 30] was 77.6 µM. For the same compound, the TGI [17] was 31 µM, the GI50 ([17]; read-out: GI50) was 10 µM and the CC50 [17, 29] was 97 µM. The GI50 ([17]; read-out: pGI50 (converted)) was 3.47 µM, the CC50 [17, 30] was 89.1 µM and the TGI [18] was 23 µM. It also gave a GI50 ([18]; read-out: GI50) of 8.4 µM, a CC50 [18, 29] of 55 µM and a GI50 ([18]; read-out: pGI50 (converted)) of 2.75 µM. It also gave a CC50 [18, 30] of 13.5 µM, a TGI [19] of 26 µM and a GI50 ([19]; read-out: GI50) of 12 µM. It also gave a CC50 [19, 29] of 57 µM, a GI50 ([19]; read-out: pGI50 (converted)) of 5.01 µM and a CC50 [19, 30] of 46.8 µM. For the same compound, the TGI [20] was 41 µM, the GI50 ([20]; read-out: GI50) was 18 µM and the CC50 [20, 29] was 94 µM. For the same compound, the GI50 ([20]; read-out: pGI50 (converted)) was 13.8 µM, the CC50 [20, 30] was 91.2 µM and the TGI [21] was 17 µM. For the same compound, the GI50 ([21]; read-out: GI50) was 5.3 µM, the CC50 [21, 29] was 42 µM and the GI50 ([21]; read-out: pGI50 (converted)) was 2.75 µM. For the same compound, the CC50 [21, 30] was 26.3 µM, the TGI [22] was 51 µM and the GI50 ([22]; read-out: GI50) was 25 µM. It also gave a CC50 [22, 29] of 100 µM, a GI50 ([22]; read-out: pGI50 (converted)) of 17.8 µM and a CC50 [22, 30] of 85.1 µM. For the same compound, the TGI [23] was 24 µM, the GI50 ([23]; read-out: GI50) was 9.2 µM and the CC50 [23, 29] was 59 µM. It also gave a GI50 ([23]; read-out: pGI50 (converted)) of 1.55 µM, a CC50 [23, 30] of 41.7 µM and a TGI [24] of 10 µM. For the same compound, the GI50 ([24]; read-out: GI50) was 3.4 µM, the CC50 [24, 29] was 42 µM and the GI50 ([24]; read-out: pGI50 (converted)) was 2.45 µM. The CC50 [24, 30] was 12.6 µM, the TGI [25] was 26 µM and the GI50 ([25]; read-out: GI50) was 12 µM. It also gave a CC50 [25, 29] of 58 µM, a GI50 ([25]; read-out: pGI50 (converted)) of 5.37 µM and a CC50 [25, 30] of 51.3 µM. The TGI [26] was 47 µM, the GI50 ([26]; read-out: GI50) was 19 µM and the CC50 [26, 29] was 100 µM. For the same compound, the GI50 ([26]; read-out: pGI50 (converted)) was 17.8 µM, the CC50 ([26]; read-out: pLC50 (converted)) was > 100 µM and the TGI [27] was 24 µM. For the same compound, the GI50 ([27]; read-out: GI50) was 11 µM, the CC50 [27, 29] was 54 µM and the GI50 ([27]; read-out: pGI50 (converted)) was 3.72 µM. For the same compound, the CC50 [27, 30] was 38 µM, the TGI [28] was 28 µM and the GI50 ([28]; read-out: GI50) was 15 µM. It also gave a CC50 [28, 29] of 55 µM, a GI50 ([28]; read-out: pGI50 (converted)) of 13.2 µM and a CC50 [28, 30] of 56.2 µM.
